Each structure is given as a SMILES string. Converted amounts (≈) assume the structure as drawn. The source made the active and inactive calls. The rule behind the calls is not given here.

The values that follow come from ChEMBL document CHEMBL4257483, “Design, synthesis and bioactivities of phenithionate analogues or derivatives for anti-schistosomiasis” (Medchemcomm, 2018).

In data set [1] the test system is Schistosoma japonicum. The experiment in a line: Antischistosomal activity against Schistosoma japonicum larva derived from infected mouse assessed as reduction in larva viability after 72 hrs. It is filed as functional, organism-based. The procedure, abridged: (§1)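 Worms perfused with cold heparinised HBSS from mice infected percutaneously with S. japonicum cercariae: larvae at 15 days post-infection (260–280 cercariae), adults at 35 days (120–140 cercariae). Five male and female worms per well in 10% calf serum RPMI 1640 with penicillin, streptomycin and amphotericin B. Preincubated 4 h at 37 °C, 5% CO2, then compounds added and viability recorded over 72 h. IC50 taken at 50% survival. DMSO blank.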

Data set [2] deals with Schistosoma japonicum. Kind of data set: Antischistosomal activity against Schistosoma japonicum imago derived from infected mouse assessed as reduction in imago viability after 72 hrs. It is filed as functional, organism-based. The procedure, abridged: as §1
Data set [3] in a line: Lipid/water partition coefficient, log P of the compound. The data set is classed as physicochemical.
Data set [4] can be described thus: Dissociation constant, pKa of the compound. The data set is classed as physicochemical.
Data set [5] has as its system Schistosoma japonicum. The experiment in a line: Antischistosomal activity against Schistosoma japonicum imago derived from infected mouse at 20 ug/ml after 72 hrs. The data set is classed as functional, organism-based. In short, it runs like this:
as §1

The test system of data set [6] is Schistosoma haematobium. The experiment in a line: Antischistosomal activity against Schistosoma haematobium imago derived from infected mouse at 20 ug/ml after 72 hrs. It is filed as functional, organism-based.
Data set [7] concerns Schistosoma mansoni. The experiment in a line: Antischistosomal activity against Schistosoma mansoni imago derived from infected mouse at 20 ug/ml after 72 hrs. It is filed as functional, organism-based.
In data set [8] the test system is Schistosoma japonicum. The experiment in a line: Antischistosomal activity against Schistosoma japonicum infected in mouse at 25 mg/kg/day, po treated for 5 days measured after day 1 post last dose by ELISA. It is filed as functional, organism-based. The procedure, abridged: (§2)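 Male mice (20–22 g) infected via abdominal skin with 120–140 S. japonicum cercariae. From day 35 post-infection, dosed orally once daily for 5 days. Venous blood then clotted and centrifuged 15 min at 3500 rpm. Serum tested by triple dot ELISA and scored by spot colour: brown +++, yellow ++, slight yellow +, colourless –. DMSO blank.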
In general terms: An ELISA detects its analyte on a solid surface through an enzyme-linked reagent.

Data set [9] relates to Schistosoma japonicum. Kind of data set: Antischistosomal activity against Schistosoma japonicum infected in mouse at 50 mg/kg/day, po treated for 5 days measured after day 1 post last dose by ELISA. It is filed as functional, organism-based. The procedure, abridged:
as §2

The subject of data set [10] is Schistosoma japonicum. Kind of data set: Antischistosomal activity against Schistosoma japonicum infected in mouse at 25 mg/kg/day, po treated for 5 days measured after day 2 post last dose by ELISA. It is filed as functional, organism-based. In short, it runs like this: as §2
In data set [11] the test system is Schistosoma japonicum. The experiment in a line: Antischistosomal activity against Schistosoma japonicum infected in mouse at 50 mg/kg/day, po treated for 5 days measured after day 2 post last dose by ELISA. It is filed as functional, organism-based. The procedure, abridged:
as §2

For data set [12], the system named is Schistosoma japonicum. The experiment in a line: Antischistosomal activity against Schistosoma japonicum infected in mouse at 25 mg/kg/day, po treated for 5 days measured after day 3 post last dose by ELISA. It is filed as functional, organism-based. The procedure, abridged: as §2
Data set [13] relates to Schistosoma japonicum. The experiment in a line: Antischistosomal activity against Schistosoma japonicum infected in mouse at 50 mg/kg/day, po treated for 5 days measured after day 3 post last dose by ELISA. It is filed as functional, organism-based. The procedure, abridged: as §2
In data set [14] the test system is Schistosoma japonicum. Kind of data set: Antischistosomal activity against Schistosoma japonicum infected in mouse at 25 mg/kg/day, po treated for 5 days measured after day 4 post last dose by ELISA. It is filed as functional, organism-based. In short, it runs like this: as §2
Data set [15] deals with Schistosoma japonicum. The experiment in a line: Antischistosomal activity against Schistosoma japonicum infected in mouse at 50 mg/kg/day, po treated for 5 days measured after day 4 post last dose by ELISA. The data set is classed as functional, organism-based. The procedure, abridged:
as §2

The subject of data set [16] is Schistosoma japonicum. The experiment in a line: Antischistosomal activity against Schistosoma japonicum infected in mouse at 25 mg/kg/day, po treated for 5 days measured after day 5 post last dose by ELISA. It is filed as functional, organism-based. In short, it runs like this:
as §2

For data set [17], the system named is Schistosoma japonicum. Kind of data set: Antischistosomal activity against Schistosoma japonicum infected in mouse at 50 mg/kg/day, po treated for 5 days measured after day 5 post last dose by ELISA. The data set is classed as functional, organism-based. The procedure, abridged:
as §2

Data set [18] deals with Schistosoma japonicum. The experiment in a line: Antischistosomal activity against Schistosoma japonicum infected in mouse at 25 mg/kg/day, po treated for 5 days measured after day 6 post last dose by ELISA. It is filed as functional, organism-based. The procedure, abridged: as §2
Data set [19] relates to Schistosoma japonicum. Kind of data set: Antischistosomal activity against Schistosoma japonicum infected in mouse at 50 mg/kg/day, po treated for 5 days measured after day 6 post last dose by ELISA. The data set is classed as functional, organism-based. In short, it runs like this:
as §2

Data set [20] has as its system Schistosoma japonicum. The experiment in a line: Antischistosomal activity against Schistosoma japonicum infected in mouse at 25 mg/kg/day, po treated for 5 days measured after day 7 post last dose by ELISA. The data set is classed as functional, organism-based. The procedure, abridged: as §2
Data set [21] has as its system Schistosoma japonicum. Kind of data set: Antischistosomal activity against Schistosoma japonicum infected in mouse at 50 mg/kg/day, po treated for 5 days measured after day 7 post last dose by ELISA. It is filed as functional, organism-based. The procedure, abridged: as §2
Data set [22] deals with Schistosoma japonicum. Kind of data set: Antischistosomal activity against Schistosoma japonicum infected in mouse at 25 mg/kg/day, po treated for 5 days measured after day 8 post last dose by ELISA. The data set is classed as functional, organism-based. The procedure, abridged: as §2
Data set [23] concerns Schistosoma japonicum. The experiment in a line: Antischistosomal activity against Schistosoma japonicum infected in mouse at 50 mg/kg/day, po treated for 5 days measured after day 8 post last dose by ELISA. It is filed as functional, organism-based. In short, it runs like this: as §2
In data set [24] the test system is Schistosoma japonicum. The experiment in a line: Antischistosomal activity against Schistosoma japonicum infected in mouse at 25 mg/kg/day, po treated for 5 days measured after day 9 post last dose by ELISA. The data set is classed as functional, organism-based. The procedure, abridged:
as §2

In data set [25] the test system is Schistosoma japonicum. Kind of data set: Antischistosomal activity against Schistosoma japonicum infected in mouse at 50 mg/kg/day, po treated for 5 days measured after day 9 post last dose by ELISA. It is filed as functional, organism-based. The procedure, abridged:
as §2

Data set [26] is described as follows: Acute toxicity in po dosed mouse infected with Schistosoma japonicum treated for 5 days. It is filed as organism-based. To be noted: in vivo.

For `CC(=O)Nc1ccc(OC(=S)Nc2ccc(Sc3ccc([N+](=O)[O-])cc3)cc2)cc1`, the IC50 in data set [1] was 16.7 µg/mL (≈ 37.9 µM); in data set [2], 31.2 µg/mL (≈ 71 µM). In addition, the logP in data set [3] stood at 5.06. The same molecule had a pKa in data set [4] of 8.99.

`CC(=O)Nc1ccc(OC(=S)Nc2ccc(Nc3ccc(C(F)(F)F)cc3)cc2)cc1`: the figures for the IC50 in [1] and in data set [2] were 11.2 µg/mL (≈ 25.1 µM) and 20 µg/mL (≈ 44.9 µM), respectively. In addition, the logP in data set [3] came to 5.32. The pKa in [4] came to 9.05.

For the molecule `O=[N+]([O-])c1ccc(Nc2ccc(NC(=S)Oc3ccc(O)cc3)cc2)cc1`, the IC50 in [1] turned out to be 6.42 µg/mL (≈ 16.8 µM); in data set [2], 8.05 µg/mL (≈ 21.1 µM). In addition, the outcome in [5], in data set [8], in data set [9], in data set [10], in data set [11] and in data set [12] was Active. Also, the result in data set [13], in data set [14], in [15], in data set [16], in [17] and in data set [18] was Active. Moreover, the outcome in data set [20] was Active. For the same molecule, the result in data set [6], in [7], in [19], in data set [21], in [22] and in data set [23] was inactive. In addition, the outcome in [24] and in data set [25] was inactive. Also, the log partition coefficient (logP) in data set [3] was determined as 4.54. In addition, the pKa in [4] amounted to 9.22. Besides, the LD50 at 120 h in [26] was 280 mg/kg.

Consider `O=[N+]([O-])c1ccc(Sc2ccc(NC(=S)Oc3ccc(O)cc3)cc2)cc1`, for which the figures for the half-maximal inhibitory concentration (IC50) in data set [1] and in data set [2] were 15.7 µg/mL (≈ 39.3 µM) and 30.5 µg/mL (≈ 76.6 µM), respectively. This molecule registered a logP in data set [3] of 5.25. Further, in [4], the pKa turned out to be 9.21.

With `Oc1ccc(OC(=S)Nc2ccc(Nc3ccc(C(Cl)(Cl)Cl)cc3)cc2)cc1`, the IC50 in data set [1] was 7.35 µg/mL (≈ 16.2 µM); in data set [2] it was 12.4 µg/mL (≈ 27.3 µM). Moreover, the result in data set [5], in data set [8], in data set [10], in data set [12], in data set [14] and in data set [18] was Active. The outcome in data set [20], in data set [22] and in data set [24] was Active. Also, the outcome in [6], in data set [7] and in data set [9] was inactive. Further, in data set [3], the logP stood at 6.79. The pKa in [4] was 9.23. In addition, in [26], the LD50 at 120 h was > 500 mg/kg.

In the case of `O=C(C1CCCCC1)N1CC(=O)N2CCc3ccccc3C2C1` (centres undefined) [PRAZIQUANTEL], the 50% inhibitory concentration (IC50) in data set [1] was determined as 6.33 µg/mL (≈ 20.3 µM); in data set [2], 7.98 µg/mL (≈ 25.5 µM). Moreover, the result in [8], in data set [9], in [10], in data set [11], in [12] and in [13] was Active. Further, the outcome in data set [14], in data set [15], in data set [16], in data set [17], in data set [18] and in data set [19] was Active. Besides, the result in [20], in data set [21], in [22], in [23], in data set [24] and in data set [25] was inactive. Moreover, in data set [26], the LD50 at 120 h was > 500 mg/kg.

As for `Oc1ccc(OC(=S)Nc2ccc(Sc3ccc(C(Cl)(Cl)Cl)cc3)cc2)cc1`, the values for the IC50 in [1] and in data set [2] were 21.1 µg/mL (≈ 44.8 µM) and 37.3 µg/mL (≈ 79.2 µM), respectively. In data set [3], this molecule yielded a logP of 7.43. Also, the pKa in data set [4] was found to be 9.22.

For `CC(=O)Nc1ccc(OC(=S)Nc2ccc(Sc3ccc(C(F)(F)F)cc3)cc2)cc1`, the figures for the half-inhibitory concentration (IC50) in data set [1] and in data set [2] were 19 µg/mL (≈ 41.1 µM) and 33.7 µg/mL (≈ 72.8 µM), respectively. This molecule also showed a logP in data set [3] of 5.96. This molecule also yielded a pKa in [4] of 9.02.

The IC50 is the midpoint of a concentration-inhibition curve. Broadly, the logP is the decadic logarithm of the partition coefficient of the neutral form, usually between octanol and water. Usually pKa stands for the negative logarithm of the acid dissociation constant. Broadly, the LD50 is the dose at which mortality reaches 50%. High values mean a less toxic substance, low ones a more toxic substance.
